Results: publication PMC3818134 (Clinical cancer research : an official journal of the …, 2013)

How the values were obtained:
[1] = system: stable p110α KD and control (CONSH) cell lines (RH30, RMS-1, RD, RMS-YM); assay: MTS growth inhibition in paired CONSH and stable p110α KD lines; type: cell-based, human; settings: MTS growth inhibition curves, 72hr exposure
In short: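 Lines were transduced with lentiviral PIK3CA or control shRNA at MOI 10 with polybrene (4μg/ml). Puromycin selection (2.5μg/ml) ran from day 2, and stable lines were derived over about 4 weeks. Cells were grown in DMEM with 10% FBS at 37°C, 5% CO2. MTS growth inhibition curves were run after 72hr continuous exposure to the test compound, diluted from 10mM stock.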

p110β = assay: PI3K isoform inhibition profile, p110β versus p110α; type: biochemical; settings: Suppl Fig S4A
RD cells = assay: GI50; type: cell-based, human; settings: RD cells with NRAS mutation
In short: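 RD cells in DMEM with 10% FBS at 37°C, 5% CO2. Compounds prepared as 10mM stocks, then diluted in medium. MTS read-out after 72hr continuous exposure; GI₅₀ = concentration giving 50% inhibition of proliferation. Isobologram: GI₅₀ of each single agent, plus GI₅₀ of one agent at several fixed sub-GI₅₀ concentrations of the other. These are plotted on the axes, with a diagonal line as theoretical additivity.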

pERK1/2 in RD cells = assay: Western immunoblot biomarker time course in RD cells; type: cell-based, human; settings: 0.5× and 1.0× GI50 concentrations, 48hr time course
In short: (§1)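 RD cells (DMEM, 10% FBS, 37°C) were treated with single agents or the combination at 0.5× and 1.0× GI₅₀ concentrations and sampled at time points up to 48h. Lysates (10μg) were run on Bis-Tris/Tris-Acetate gels and transferred to PVDF. Primary antibody 1:1,000 overnight at 4°C; HRP secondary 1:10,000 for 2h at room temperature; ECL Plus detection. PhosphorImager quantitation; treated/control levels expressed as % of time 0.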

pS6 in RD cells = assay: as above; type: cell-based, human; settings: 0.5× and 1.0× GI50 concentrations, 48hr time course
In short: as §1

[2] = system: pERK in RD xenograft tumors; assay: Tumor PD biomarker, MSD immunoassay; type: in vivo, mice; settings: RD xenografts, end of therapeutic study
In short: (§2)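 Female 6-8-week athymic nude (Ncr) mice bore subcutaneous flank RD xenografts (5 × 10⁶ cells in 25% matrigel). Once tumors reached ≈5 mm (n=6/group), mice received daily oral dosing for 19-22 days, alone or combined, with vehicle controls: MEK inhibitor 10mg/kg (10% DMSO water), TORC1/2 inhibitor 10 or 20mg/kg (acidified water), PI3K/mTOR inhibitor 25mg/kg (10% NMP/90% PEG300). Tumors were excised and snap-frozen at termination. MSD electrochemiluminescence gave phospho/total ratios in 10μg lysate.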

[3] = system: pAKT (Ser473) in RD xenograft tumors; assay: Tumor PD biomarker, MSD immunoassay; type: in vivo, mice; settings: RD xenografts, end of therapeutic study
In short: as §2

[4] = system: pS6 in RD xenograft tumors; assay: Tumor PD biomarker, MSD immunoassay; type: in vivo, mice; settings: RD xenografts, end of therapeutic study
In short: as §2

[5] = Plasma and tumor pharmacokinetics; type: in vivo, mice; settings: for plasma level 16hrs following treatment: 10mg/kg p.o., mice bearing RD xenografts; for plasma concentrations when administered alone: AZD8055 compared with NVP-BEZ235
In short: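 Female 6-8 week athymic nude (Ncr) mice carried subcutaneous RD xenografts (5 × 10⁶ cells, 25% matrigel). Oral dosing at 0.1mL/10g: MEK inhibitor 10mg/kg in 10% DMSO water; TORC1/2 inhibitor 10 or 20mg/kg in acidified water; PI3K/mTOR inhibitor 25mg/kg in 10% NMP/90% PEG300. Given alone or combined. Plasma and tumors were sampled at various times (n=3), or 3hrs after the final daily dose (19-22 days). Analysed by LC-MS/MS with MRM.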

pSer473AKT in RD cells = assay: Western immunoblot biomarker time course in RD cells; type: cell-based, human; settings: 0.5× and 1.0× GI50 concentrations, 48hr time course
In short: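 RD cells (DMEM, 10% FBS, 37°C, 5% CO2) treated with test compounds singly or combined; protein extracted at time points over 48 hr. Lysates BCA-quantified, 10 μg on Bis-Tris or Tris-Acetate gels, PVDF transfer, primary 1:1,000 overnight 4°C, HRP secondary 1:10,000 2 h RT, ECL Plus, phosphorimager quantitation. Control and treated loaded side by side; treated/control phospho-levels given as % of time 0.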

MEK1/2 = settings: read-out: IC50 concentration for MEK1/2; cited from earlier work
mTor = settings: cited from earlier work
p110α = assay: PI3K isoform inhibition profile, p110α versus other isoforms; type: biochemical; settings: Suppl Fig S4A
PI3K/mTORC1/2 = settings: cited from earlier work
[6] = 10mg/kg p.o. each, versus alone

Cc1cc(C(C)Nc2ccccc2)c2nc(N3CCOCC3)cc(=O)n2c1 (stereo not drawn) [TGX221]
sensitivity of stable p110α KD lines compared with CONSH counterparts [1]: only the RMS-1 stable KD cell line, with minimal p110α and δ expression, showed increased sensitivity
selectivity for p110β versus p110α (p110β): 78 fold

COc1ccc(-c2ccc3c(N4CCOC[C@@H]4C)nc(N4CCOC[C@@H]4C)nc3n2)cc1CO [AZD8055]
sensitivity of stable p110α KD lines compared with CONSH counterparts [1]: more sensitive to mTOR inhibition than their CONSH counterparts
single-agent sensitivity of RD cells (RD cells): relatively resistant
pERK levels (pERK1/2 in RD cells): increased pERK levels
pS6 levels / inhibition of S6 phosphorylation (pS6 in RD cells): concentration dependent
change of tumor pERK levels [2]: increased pERK levels to a greater extent than NVP-BEZ235
change of tumor AKT phosphorylation [3]: equally efficient in reducing AKT and S6 phosphorylation
change of tumor S6 phosphorylation [4]: equally efficient in reducing AKT and S6 phosphorylation
plasma and tumor levels in combination with AZD6244 [5, 6]: higher
plasma level 16hrs following treatment [5]: close to, or below, the limit of detection
plasma concentration range in combination with AZD6244 versus alone ([5]; 3hrs following the final dose): increased
plasma concentrations when administered alone ([5]; 3hrs following the final dose): in the same range

Cn1cnc2c(F)c(Nc3ccc(Br)cc3Cl)c(C(=O)NOCCO)cc21 [AZD6244]
sensitivity of stable p110α KD lines compared with CONSH counterparts [1]: only the RMS-1 KD line (lacking both p110α and p110δ) exhibited significantly enhanced sensitivity
single-agent sensitivity of RD cells (RD cells): relatively resistant
pERK levels (pERK1/2 in RD cells): ablated pERK levels at all time points and both concentrations
pSer473AKT levels (pSer473AKT in RD cells): increased p^Ser473AKT levels
elimination phase in combination with AZD8055 [5, 6]: extended
peak plasma concentrations in combination with AZD8055 [5, 6]: reduced
plasma level 16hrs following treatment [5]: close to, or below, the limit of detection
plasma AZD6244 concentrations in combination with NVP-BEZ235 ([5]; 3hrs following the final dose): reduced plasma concentrations of AZD6244 to a similar extent as AZD8055
IC50 (MEK1/2): 14 nM

FC(F)c1nc2ccccc2n1-c1nc(N2CCOCC2)nc(N2CCOCC2)n1 [ZSTK474]
sensitivity of stable p110α KD lines compared with CONSH counterparts [1]: increased sensitivity
IC50 (mTor; read-out: IC50 against mTor): 377 nM

Nc1cc(C(F)(F)F)c(-c2cc(N3CCOCC3)nc(N3CCOCC3)n2)cn1 [BMK120]
sensitivity of stable p110α KD lines compared with CONSH counterparts [1]: No differences in sensitivity
selectivity for p110α versus the other isoforms (p110α): modestly selective for p110α versus the other isoforms

Cn1c(=O)n(-c2ccc(C(C)(C)C#N)cc2)c2c3cc(-c4cnc5ccccc5c4)ccc3ncc21 [NVP-BEZ235]
sensitivity of stable p110α KD lines compared with CONSH counterparts [1]: more sensitive to mTOR inhibition than their CONSH counterparts
change of tumor AKT phosphorylation [3]: equally efficient in reducing AKT and S6 phosphorylation
change of tumor S6 phosphorylation [4]: equally efficient in reducing AKT and S6 phosphorylation
plasma concentration range in combination with AZD6244 versus alone ([5]; 3hrs following the final dose): increased
plasma concentrations when administered alone ([5]; 3hrs following the final dose): in the same range
concentrations at which it predominantly inhibits mTOR (mTor): less than 100 nM
concentrations at which it is a dual PI3K/mTORC1/2 inhibitor (PI3K/mTORC1/2): above 500 nM
